According to ChEMBL document CHEMBL2169776, “Antimicrobial activity of peptidomimetics against multidrug-resistant Escherichia coli: a comparative study of different backbones” (J Med Chem, 2012):
In brackets after ≈: the same amount, converted by molar mass. Square brackets hold non-standard residues; d marks the D form. Peptide text beside a SMILES is read from it. Nphe = O=C(O)CNCc1ccccc1; Nlys = NCCCCNCC(=O)O

Experiments:
[1] = test system: Klebsiella pneumoniae; assay: Antibacterial activity against multidrug resistant NDM-1 producing Klebsiella pneumoniae isolate after 16 to 20 hrs by broth microdilution assay; assay type: functional
[2] = test system: Escherichia coli; assay: Antibacterial activity against Escherichia coli ATCC 25922 after 16 to 20 hrs by broth microdilution assay; assay type: functional
[3] = Hemolytic activity against human RBCs after 1 hr by spectrophotometry; assay type: ADME, cell-based; conditions: erythrocyte
Procedure, shortened: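 Freshly drawn human erythrocytes washed in TBS (pH 7.2, 10 mM Tris, 150 mM NaCl), 1% v/v suspension mixed with 2-fold serial dilutions (1−128 μM) in water; 1 h at 37 °C. After pelleting, supernatant diluted 1:1 with water and hemoglobin read at OD 405 nm. Melittin (400 μg/mL) = 100%, TBS = 0%. Value is the lowest concentration giving ≥10% lysis.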

[4] = Proteolytic stability of compound in presence of Pronase by reverse phase HPLC analysis; assay type: ADME
Procedure, shortened: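 Oligomer (2 mg/mL solution, 250 μL) incubated with Pronase (1.0 mg/mL solution, 50 μL) in 10 mM Tris pH 7.5 (1.2 mL); enzyme activity first confirmed on Nα-benzoyl arginine. Degradation followed by analytical reverse-phase HPLC (10−60% B) at 6, 12, 18 and 50 h; degradation product identified by HRMS.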

[5] = test system: Staphylococcus aureus; assay: Antibacterial activity against methicillin-resistant Staphylococcus aureus isolate after 16 to 20 hrs by broth microdilution assay; assay type: functional
[6] = test system: HeLa; assay: Cytotoxicity against human HeLa cells assessed as growth inhibition after 1 hr; assay type: cell-based
Procedure, shortened: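 HeLa cells seeded at 9000 per well, cultured 24 h; at 80−100% confluency washed with HBSS and exposed 1 h (37 °C, 50 rpm) to 2-fold serial dilutions in EMEM. After washing, MTS/PMS (240/2.4 μg/mL) in HBSS added for 1.5 h; formazan read at 492 nm. 0.2% SDS = 0%, EMEM alone = 100%. Test range 1−128 or 8−1024 μM; IC50 reported.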

[7] = test system: Escherichia coli; assay: Antibacterial activity against multidrug resistant Amp-C producing Escherichia coli isolate after 16 to 20 hrs by broth microdilution assay; assay type: functional
[8] = test system: Escherichia coli; assay: Antibacterial activity against multidrug resistant NDM-1 producing Escherichia coli isolate after 16 to 20 hrs by broth microdilution assay; assay type: functional
[9] = test system: Klebsiella pneumoniae; assay: Antibacterial activity against multidrug resistant KPC producing Klebsiella pneumoniae isolate after 16 to 20 hrs by broth microdilution assay; assay type: functional
[10] = Therapeutic index, ratio of HC10 for human erythrocyte cells to MIC for multidrug resistant bacterial strains; conditions: read-out: TI
Procedure, shortened: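 TI = hemolytic activity divided by median of MIC values. Hemolysis: washed fresh human RBCs (1% v/v in TBS, pH 7.2) with 2-fold oligomer dilutions (1–128 μM), 37 °C, 1 h; supernatant OD 405 nm; melittin 400 μg/mL = 100%, TBS = 0%. HA = concentration giving ≥10% lysis. MICs by broth microdilution, 35 °C, 16–20 h.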

[11] = test system: Escherichia coli; assay: Antibacterial activity against multidrug resistant ESBL producing Escherichia coli isolate after 16 to 20 hrs by broth microdilution assay; assay type: functional

| Molecule | MIC [1] | MIC [2] | HC10 [3] | Stability [4] | MIC [5] | IC50 [6] | MIC [7] | MIC [8] | MIC [9] | selectivity ratio [10] | MIC [11] |
| --- | --- | --- | --- | --- | --- | --- | --- | --- | --- | --- | --- |
| CC(=O)N(CCCCN)CCC(=O)N[C@@H](Cc1ccccc1)C(=O)N(CCCCN)CCC(=O)N[C@@H](Cc1ccccc1)C(=O)N(CCCCN)CCC(=O)N[C@@H](Cc1ccccc1)C(=O)N(CCCCN)CCC(=O)N[C@@H](Cc1ccccc1)C(=O)N(CCCCN)CCC(=O)N[C@@H](Cc1ccccc1)C(=O)N(CCCCN)CCC(=O)N[C@@H](Cc1ccccc1)C(=O)N(CCCCN)CCC(=O)N[C@@H](Cc1ccccc1)C(=O)N(CCCCN)CCC(=O)N[C@@H](Cc1ccccc1)C(N)=O | 256 µM (≈ 608 µg/mL) | 8 µM (≈ 19 µg/mL) | > 128 µM | Stable | 256 µM (≈ 608 µg/mL) | 62.6 µM | 16 µM (≈ 38 µg/mL) | 2 µM (≈ 4.75 µg/mL) | 64 µM (≈ 152 µg/mL) | > 11 | 16 µM (≈ 38 µg/mL) |
| CC(=O)N[C@@H](CCCCN)C(=O)N[C@@H](Cc1ccccc1)C(=O)N[C@@H](CCCCN)C(=O)N[C@@H](Cc1ccccc1)C(=O)N[C@@H](CCCCN)C(=O)N[C@@H](Cc1ccccc1)C(=O)N[C@@H](CCCCN)C(=O)N[C@@H](Cc1ccccc1)C(=O)N[C@@H](CCCCN)C(=O)N[C@@H](Cc1ccccc1)C(=O)N[C@@H](CCCCN)C(=O)N[C@@H](Cc1ccccc1)C(=O)N[C@@H](CCCCN)C(=O)N[C@@H](Cc1ccccc1)C(=O)N[C@@H](CCCCN)C(=O)N[C@@H](Cc1ccccc1)C(N)=O | > 256 µM | > 256 µM | < 1 µM | Unstable | 16 µM (≈ 36.2 µg/mL) | 19.6 µM | > 256 µM | 128 µM (≈ 290 µg/mL) | > 256 µM | < 0.004 | > 256 µM |
| GENTAMICIN | 111 µM | 1.7 µM | – | – | 56 µM | – | 6.9 µM | > 111 µM | > 111 µM | – | > 111 µM |
| CC(=O)N[C@H](CCCCN)C(=O)N[C@H](Cc1ccccc1)C(=O)N[C@H](CCCCN)C(=O)N[C@H](Cc1ccccc1)C(=O)N[C@H](CCCCN)C(=O)N[C@H](Cc1ccccc1)C(=O)N[C@H](CCCCN)C(=O)N[C@H](Cc1ccccc1)C(=O)N[C@H](CCCCN)C(=O)N[C@H](Cc1ccccc1)C(=O)N[C@H](CCCCN)C(=O)N[C@H](Cc1ccccc1)C(=O)N[C@H](CCCCN)C(=O)N[C@H](Cc1ccccc1)C(=O)N[C@H](CCCCN)C(=O)N[C@H](Cc1ccccc1)C(N)=O | 256 µM (≈ 579 µg/mL) | 128 µM (≈ 290 µg/mL) | < 1 µM | Stable | 16 µM (≈ 36.2 µg/mL) | 18.1 µM | 256 µM (≈ 579 µg/mL) | 128 µM (≈ 290 µg/mL) | 256 µM (≈ 579 µg/mL) | < 0.008 | 256 µM (≈ 579 µg/mL) |
| CO/N=C(\C(=O)N[C@@H]1C(=O)N2C(C(=O)O)=C(COC(C)=O)CS[C@H]12)c1csc(N)n1 [CEFOTAXIME] | > 134 µM | < 0.1 µM | – | – | 34 µM (≈ 15.5 µg/mL) | – | 2.1 µM (≈ 0.956 µg/mL) | > 134 µM | > 134 µM | – | > 134 µM |
| CC(=O)N[C@@H](CCCCN)CC(=O)N[C@H](CC(=O)N[C@@H](CCCCN)CC(=O)N[C@H](CC(=O)N[C@@H](CCCCN)CC(=O)N[C@H](CC(=O)N[C@@H](CCCCN)CC(=O)N[C@H](CC(=O)N[C@@H](CCCCN)CC(=O)N[C@H](CC(=O)N[C@@H](CCCCN)CC(=O)N[C@H](CC(=O)N[C@@H](CCCCN)CC(=O)N[C@H](CC(=O)N[C@@H](CCCCN)CC(=O)N[C@H](CC(N)=O)Cc1ccccc1)Cc1ccccc1)Cc1ccccc1)Cc1ccccc1)Cc1ccccc1)Cc1ccccc1)Cc1ccccc1)Cc1ccccc1 | 32 µM (≈ 79.6 µg/mL) | 16 µM (≈ 39.8 µg/mL) | 128 µM | Stable | 16 µM (≈ 39.8 µg/mL) | 31 µM | 32 µM (≈ 79.6 µg/mL) | 32 µM (≈ 79.6 µg/mL) | 32 µM (≈ 79.6 µg/mL) | 4 | 32 µM (≈ 79.6 µg/mL) |
| CC(=O)N(CCCCN)CC(=O)N[C@@H](Cc1ccccc1)C(=O)N(CCCCN)CC(=O)N[C@@H](Cc1ccccc1)C(=O)N(CCCCN)CC(=O)N[C@@H](Cc1ccccc1)C(=O)N(CCCCN)CC(=O)N[C@@H](Cc1ccccc1)C(=O)N(CCCCN)CC(=O)N[C@@H](Cc1ccccc1)C(=O)N(CCCCN)CC(=O)N[C@@H](Cc1ccccc1)C(=O)N(CCCCN)CC(=O)N[C@@H](Cc1ccccc1)C(=O)N(CCCCN)CC(=O)N[C@@H](Cc1ccccc1)C(N)=O (Ac-[Nlys]F[Nlys]F[Nlys]F[Nlys]F[Nlys]F[Nlys]F[Nlys]F[Nlys]F-NH2) | 256 µM (≈ 579 µg/mL) | 16 µM (≈ 36.2 µg/mL) | > 128 µM | – | > 256 µM | 267 µM | 32 µM (≈ 72.4 µg/mL) | 32 µM (≈ 72.4 µg/mL) | 256 µM (≈ 579 µg/mL) | > 5 | 16 µM (≈ 36.2 µg/mL) |
| CC(=O)N(CCCCN)CC(=O)N(CC(=O)N(CCCCN)CC(=O)N(CC(=O)N(CCCCN)CC(=O)N(CC(=O)N(CCCCN)CC(=O)N(CC(=O)N(CCCCN)CC(=O)N(CC(=O)N(CCCCN)CC(=O)N(CC(=O)N(CCCCN)CC(=O)N(CC(=O)N(CCCCN)CC(=O)N(CC(N)=O)Cc1ccccc1)Cc1ccccc1)Cc1ccccc1)Cc1ccccc1)Cc1ccccc1)Cc1ccccc1)Cc1ccccc1)Cc1ccccc1 (Ac-[Nlys][Nphe][Nlys][Nphe][Nlys][Nphe][Nlys][Nphe][Nlys][Nphe][Nlys][Nphe][Nlys][Nphe][Nlys][Nphe]-NH2) | 256 µM (≈ 579 µg/mL) | 32 µM (≈ 72.4 µg/mL) | > 128 µM | Stable | 256 µM (≈ 579 µg/mL) | 194 µM | 32 µM (≈ 72.4 µg/mL) | 32 µM (≈ 72.4 µg/mL) | 256 µM (≈ 579 µg/mL) | > 4 | 64 µM (≈ 145 µg/mL) |
| CC(=O)N[C@@H](CCCCN)C(=O)N(CCC(=O)N[C@@H](CCCCN)C(=O)N(CCC(=O)N[C@@H](CCCCN)C(=O)N(CCC(=O)N[C@@H](CCCCN)C(=O)N(CCC(=O)N[C@@H](CCCCN)C(=O)N(CCC(=O)N[C@@H](CCCCN)C(=O)N(CCC(=O)N[C@@H](CCCCN)C(=O)N(CCC(=O)N[C@@H](CCCCN)C(=O)N(CCC(N)=O)Cc1ccccc1)Cc1ccccc1)Cc1ccccc1)Cc1ccccc1)Cc1ccccc1)Cc1ccccc1)Cc1ccccc1)Cc1ccccc1 | 256 µM (≈ 608 µg/mL) | 8 µM (≈ 19 µg/mL) | > 128 µM | Stable | > 256 µM | 25.9 µM | 8 µM (≈ 19 µg/mL) | 4 µM (≈ 9.5 µg/mL) | 128 µM (≈ 304 µg/mL) | > 21 | 4 µM (≈ 9.5 µg/mL) |
| CC(=O)N(CCCCN)CCC(=O)N(CCC(=O)N(CCCCN)CCC(=O)N(CCC(=O)N(CCCCN)CCC(=O)N(CCC(=O)N(CCCCN)CCC(=O)N(CCC(=O)N(CCCCN)CCC(=O)N(CCC(=O)N(CCCCN)CCC(=O)N(CCC(=O)N(CCCCN)CCC(=O)N(CCC(=O)N(CCCCN)CCC(=O)N(CCC(N)=O)Cc1ccccc1)Cc1ccccc1)Cc1ccccc1)Cc1ccccc1)Cc1ccccc1)Cc1ccccc1)Cc1ccccc1)Cc1ccccc1 | 256 µM (≈ 636 µg/mL) | 16 µM (≈ 39.8 µg/mL) | > 128 µM | Stable | 256 µM (≈ 636 µg/mL) | 169 µM | 16 µM (≈ 39.8 µg/mL) | 4 µM (≈ 9.95 µg/mL) | 256 µM (≈ 636 µg/mL) | > 10 | 8 µM (≈ 19.9 µg/mL) |
| O=C(O)c1cn(C2CC2)c2cc(N3CCNCC3)c(F)cc2c1=O [CIPROFLOXACIN] | – | < 0.1 µM | – | – | 19 µM (≈ 6.3 µg/mL) | – | – | – | – | – | – |
